Each block holds one molecule with its values, some of them ahead of it. Activity calls are given as the source filed them. The calls are words filed in the database; no cut-off is given here.
Tests used:
[1] = Drug uptake in human HNT1 cells assessed as drug retention at 1600 nM incubated for 24 hrs in presence of 10% fetal bovine serum measured after 24 hrs chase period by fluorescent microscopy; assay type: ADME, cell-based; conditions: hnt1, 24 h, 1.6 µM
[2] = Drug uptake in human HN-143-T-EC cells assessed as drug retention in mitochondria measured after 72 hrs chase period by fluorescent microscopy; assay type: ADME
[3] = Drug uptake in human HN-143 T-EC cells assessed as drug retention at 1600 nM incubated for 24 hrs in presence of 10% fetal bovine by fluorescent microscopy imaging based analysis; assay type: ADME, cell-based; conditions: 1.6 µM
Procedure, shortened: (§1)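 Cells incubated 24 h in medium with 10% serum and 1600 nM PS, then chased in PS-free medium for up to 72 h with daily medium changes. Cellular PS was measured daily by fluorescence microscopy; net fluorescence intensity per full image frame was quantified in arbitrary units.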

[4] = Drug uptake in human HN-85 T-EC cells assessed as drug retention at 1600 nM incubated for 24 hrs in presence of 10% fetal bovine serum measured after 24 hrs chase period by fluorescent microscopy; assay type: ADME, cell-based; conditions: 1.6 µM
HN-143 T-EC = experiment: Binding affinity to human HN-143 T-EC cell membrane surface measured at 1600 nM incubated for 30 min; assay type: tissue-based
[5] = Drug uptake in human HN-143 T-EC cells assessed as drug retention at 1600 nM incubated for 24 hrs in presence of 10% fetal bovine serum measured after 72 hrs chase period by fluorescent microscopy imaging based analysis; assay type: ADME, cell-based; conditions: 1.6 µM; procedure, shortened: as §1
[6] = Drug uptake in human HN-143-T-EC cells assessed as drug retention in endoplasmic reticulum measured after 72 hrs by fluorescent microscopy; assay type: ADME, cell-based
[7] = Drug uptake in human HN-143 T-EC cells assessed as drug retention at 1600 nM incubated for 24 hrs in presence of 10% fetal bovine serum measured after 48 hrs chase period by fluorescent microscopy imaging based analysis; assay type: ADME, cell-based; conditions: 1.6 µM; procedure, shortened: as §1
[8] = Drug uptake in tissue cultured human TEC1-2 cells assessed as drug retention at 1600 nM incubated for 24 hrs in presence of 10% fetal bovine serum measured after 24 hrs chase period by fluorescent microscopy; assay type: ADME, tissue-based; conditions: tec1-2, 24 h, 1.6 µM
[9] = Drug uptake in human HN-143 T-EC cells assessed as slow release by measuring drug retention at 1600 nM incubated for 24 hrs in presence of 10% fetal bovine serum measured after 48 hrs chase period by fluorescent microscopy imaging based analysis; assay type: ADME, cell-based; conditions: 1.6 µM; procedure, shortened: as §1
[10] = Lipophilicity, logP of the compound; assay type: physicochemical; conditions: octanol/water
[11] = Photoreactivation in human TEC21 cells assessed as STAT3cross-linking in presence of 10% fetal bovine serum under 665 nm light for 9 mins measured after 24 hrs by immune blot analysis; assay type: cell-based; conditions: tec-21, 0.15 h
Procedure, shortened: (§2)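 TEC-21 cells (p 8) treated 24 h in RPMI + 10% FBS with PS, imaged, chased 48 h in RPMI + 10% FBS, then irradiated 9 min with 665 nm light (6 mW/cm²). Cells were extracted immediately and immunoblotted for STAT3 crosslinking, EGFR and phospho-p38 MAPK.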

[12] = Drug uptake in tissue cultured human TEC1-2 cells assessed as drug retention at 1600 nM incubated for 24 hrs in presence of 10% fetal bovine serum measured after 48 hrs chase period by fluorescent microscopy; assay type: ADME, tissue-based; conditions: tec1-2, 24 h, 1.6 µM
[13] = Photoreactivation in human TEC21 cells in presence of 10% fetal bovine serum under 665 nm light for 9 mins measured after 24 hrs by immune blot analysis; assay type: cell-based; conditions: tec-21, 24 h; procedure, shortened: as §2
[14] = Photoreactivation in human HN-85 T-EC cells at 100 to 400 nM in presence of 10% fetal bovine serum under 3 J/cm^2 light for 9 mins measured after 24 hrs by Western blotting analysis; conditions: 0.15 h, 0.4 µM
[15] = Drug uptake in human HN-T1 cells assessed as drug internalization at 1600 nM incubated for 24 hrs in presence of 10% fetal bovine serum measured after 24 hrs chase period by fluorescent microscopy; assay type: ADME, cell-based; conditions: hnt1, 24 h, 1.6 µM
[16] = Drug uptake in human FaDu-124 cell membrane assessed as drug internalization at 1600 nM incubated for 30 mins at 37 degC; assay type: ADME, cell-based; conditions: fadu-124, 0.5 h, 1.6 µM
Procedure, shortened: (§3)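 FaDu-124 cells, 30 min on ice in serum-free DMEM with 1600 nM PS, then cell-associated fluorescence imaged. For diffusion into cells, cultures were then held 30 min at 37°C in fresh serum-free medium and imaged again.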

FaDu-124 = experiment: Binding affinity to human FaDu-124 cell membrane surface measured at 1600 nM incubated for 30 mins at 0 degC; assay type: tissue-based; procedure, shortened: as §3
HNT1 = experiment: Binding affinity to human HNT1 cell plasma membrane with CFSE-labeled HN-87 T-Fb assessed as drug retention at 1600 nM incubated for 24 hrs in presence of 10% fetal bovine serum measured after 24 hrs chase period by fluorescent microscopy; assay type: cell membranes
Procedure, shortened: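 HNT1 cells (p 72) co-cultured on collagen-1 with CFSE-stained HN-87 T-Fb fibroblasts (added to 24 h-old tumor cultures, grown 3–7 days to confluence). Treated 24 h with DMEM + 10% FBS and 1600 nM PS, chased 24 h in DMEM + 10% FBS, then fluorescence imaged under identical conditions.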

TEC1-2 = experiment: Binding affinity to human TEC1-2 cell plasma membrane assessed as drug retention at 1600 nM incubated for 24 hrs in presence of 10% fetal bovine serum measured after 48 hrs chase period by fluorescent microscopy; assay type: cell membranes
[17] = Drug uptake in human L237 cells assessed as drug retention at 1600 nM incubated for 24 hrs in presence of 10% fetal bovine serum measured after 48 hrs chase period by fluorescent microscopy; assay type: ADME, cell-based; conditions: l237, 48 h, 1.6 µM
Procedure, shortened: (§4)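 Confluent cultures (e.g. HN-77 T-EC, p 13) incubated 24 h in RPMI + 10% FBS with 1600 nM PS, then 48 h chase in RPMI + 10% FBS. Fluorescence images recorded and net fluorescence intensity quantified.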

[18] = Drug uptake in human HNT1 cells assessed as drug retention at 1600 nM incubated for 24 hrs in presence of 10% fetal bovine serum measured after 48 hrs chase period by fluorescent microscopy; assay type: ADME, cell-based; conditions: hnt1, 48 h, 1.6 µM
[19] = Drug uptake in human HNT1 cells with CFSE-labeled HN-101 T-Fb assessed as drug retention at 1600 nM incubated for 24 hrs in presence of 10% fetal bovine serum measured after 24 hrs chase period by fluorescent microscopy; assay type: ADME, cell-based; conditions: hnt1, 24 h, 1.6 µM
Procedure, shortened: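 Co-cultures of HNT1 cells (p 103) with CFSE-labeled HN-101 T-Fb on collagen-1 matrix; 24 h in DMEM + 10% FBS with 1600 nM PS, then 24 h chase in PS-free medium; cell-associated fluorescence imaged by microscopy.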

[20] = Drug uptake in human FaDu clone 49 cells assessed as drug retention at 1600 nM incubated for 24 hrs in presence of 10% fetal bovine serum measured after 72 hrs chase period by fluorescent microscopy imaging based analysis; assay type: ADME, cell-based; conditions: fadu clone 49, 72 h, 1.6 µM; procedure, shortened: as §1
[21] = Drug uptake in human HN-T1 cells assessed as drug retention at 1600 nM incubated for 24 hrs in presence of 10% fetal bovine serum measured after 72 hrs chase period by fluorescent microscopy imaging based analysis; assay type: ADME, cell-based; conditions: hnt1, 72 h, 1.6 µM; procedure, shortened: as §1
[22] = Drug uptake in human TEC-21 cells assessed as drug retention at 1600 nM incubated for 24 hrs in presence of 10% fetal bovine serum measured after72 hrs chase period by fluorescent microscopy imaging based analysis; assay type: ADME, cell-based; conditions: tec-21, 72 h, 1.6 µM; procedure, shortened: as §1
[23] = Drug uptake in human FaDu-124 cells assessed as drug retention at 1600 nM incubated for 24 hrs in presence of 10% fetal bovine serum measured after 48 hrs chase period by fluorescent microscopy; assay type: ADME, cell-based; conditions: fadu-124, 48 h, 1.6 µM
[24] = Drug uptake in human HN-142 T-EC cells assessed as drug retention at 1600 nM incubated for 24 hrs in presence of 10% fetal bovine serum measured after 48 hrs chase period by fluorescent microscopy; assay type: ADME, cell-based; conditions: 1.6 µM; procedure, shortened: as §4
[25] = Drug uptake in human HN-77 T-EC cells assessed as drug retention at 1600 nM incubated for 24 hrs in presence of 10% fetal bovine serum measured after 48 hrs chase period by fluorescent microscopy; assay type: ADME, cell-based; conditions: 1.6 µM; procedure, shortened: as §4
[26] = Drug uptake in human HN-90 T-EC cells assessed as drug retention at 1600 nM incubated for 24 hrs in presence of 10% fetal bovine serum measured after 72 hrs chase period by fluorescent microscopy imaging based analysis; assay type: ADME, cell-based; conditions: 1.6 µM; procedure, shortened: as §1
[27] = Drug uptake in human TEC-1 cells assessed as drug retention at 1600 nM incubated for 24 hrs in presence of 10% fetal bovine serum measured after 48 hrs chase period by fluorescent microscopy; assay type: ADME, cell-based; conditions: tec-1, 48 h, 1.6 µM; procedure, shortened: as §4

Structure (SMILES): CCCCC(C)OC(C)c1c(C)c2cc3nc(c4c5[nH]c(cc6nc(cc1[nH]2)C(C)=C6CC)c(C)c5C(=O)C4)[C@@H](CCC(=O)O)C3C (stereo partly drawn)
Drug uptake [1]: Active | Drug uptake [2]: Active | Drug uptake [3]: Active | Drug uptake [4]: Not Active | Activity (HN-143 T-EC): Active | Drug uptake [5]: Active | Drug uptake [6]: Active

Structure (SMILES): CCCCOC(CCC)c1c(C)c2cc3nc(c4c5[nH]c(cc6nc(cc1[nH]2)C(C)=C6CC)c(C)c5C(=O)C4)[C@@H](CCC(=O)O)C3C (stereo partly drawn)
Drug uptake [2]: Active | Drug uptake [3]: Active | Drug uptake [7]: Active | Drug uptake [8]: Active | Drug uptake [9]: Active | logP [10]: 6.56 | Activity [11]: 3.1% | Drug uptake [5]: Active | Drug uptake [6]: Active | Drug uptake [12]: Active | Drug metabolism [13]: Metabolite_Detected

Structure (SMILES): CCCCCCOCc1c(C)c2cc3nc(c4c5[nH]c(cc6nc(cc1[nH]2)C(C)=C6CC)c(C)c5C(=O)C4)[C@@H](CCC(=O)O)C3C (stereo partly drawn)
Activity (HN-143 T-EC): Active

Structure (SMILES): CCCCCCOC(C)c1c(C)c2cc3nc(c4c5[nH]c(cc6nc(cc1[nH]2)C(C)=C6CC)c(C)c5C(=O)C4)[C@@H](CCC(=O)O)C3C (stereo partly drawn)
Drug uptake [1]: Not Active | Drug uptake [2]: Active | Drug uptake [3]: Active | Drug uptake [17]: Not Active | Drug uptake [18]: Not Active | logP [10]: 6.01 | Drug uptake [16]: Active | Drug uptake [19]: Active | Activity [11]: 0.4% | Drug uptake [5]: Active | Drug uptake [20]: Active | Activity (FaDu-124): Active | Drug uptake [21]: Active | Drug uptake [22]: Active | Drug uptake [23]: Not Active | Drug uptake [24]: Not Active | Drug uptake [25]: Not Active | Drug uptake [26]: Active | Drug uptake [27]: Not Active

Further lines, with some results ahead:

Drug uptake [2]: Active | Drug metabolism [14]: Metabolite_Detected | Drug uptake [4]: Not Active | Drug uptake [9]: Active | Drug uptake [5]: Active | Drug uptake [6]: Active
Structure (SMILES): CCCCC(C)OC(C)c1c(C)c2cc3nc(c4c5[nH]c(cc6nc(cc1[nH]2)C(C)=C6CC)c(C)c5C(=O)C4)[C@@H](CCC(=O)OC)C3C (stereo partly drawn)

Drug uptake [15]: Active
Structure (SMILES): CCCCc1c(C)c2cc3nc(c4c5[nH]c(cc6nc(cc1[nH]2)C(C)=C6CC)c(C)c5C(=O)C4)[C@@H](CCC(=O)OC)C3C (stereo partly drawn)

Drug uptake [16]: Active | Drug uptake [5]: Active
Structure (SMILES): CCCCCCSC(C)c1c(C)c2cc3nc(c4c5[nH]c(cc6nc(cc1[nH]2)C(C)=C6CC)c(C)c5C(=O)C4)[C@@H](CCC(=O)OC)C3C (stereo partly drawn)
Activity (FaDu-124): Active

Activity (HNT1): inactive | Activity (TEC1-2): inactive
Structure (SMILES): CCCCCCOCc1c(C)c2cc3nc(c4c5[nH]c(cc6nc(cc1[nH]2)C(C)=C6CC)c(C)c5C(=O)C4)[C@@H](CCC(=O)OC)C3C (stereo partly drawn)

Drug uptake [2]: Active | Drug uptake [5]: Active | Drug uptake [6]: Active
Structure (SMILES): CCCCCCOC(CCC)c1c(C)c2cc3nc(c4c5[nH]c(cc6nc(cc1[nH]2)C(C)=C6CC)c(C)c5C(=O)C4)[C@@H](CCC(=O)OC)C3C (stereo partly drawn)

Reference: ChEMBL document CHEMBL5036308, “Chiral Alkyl Groups at Position 3(1') of Pyropheophorbide-a Specify Uptake and Retention by Tumor Cells and Are Essential for Effective Photodynamic Therapy” (J Med Chem, 2021)
